Experiments:
[1] = target: T1, 5-hydroxytryptamine receptor 2B (Homo sapiens, UniProt P41595); test: Binding affinities towards human cloned 5-hydroxytryptamine 2B receptor in HEK293 cells using [3H]5-HT as radioligand.; format: cell-based
In short: (§1)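 Competition binding at human cloned receptors expressed in HEK 293 cells. Radioligands: [3H]ketanserin for 5-HT2A, [3H]5-HT for 5-HT2B, [3H]mesulergine for 5-HT2C. Values are pKi, given as the mean of at least two determinations, each within 0.2 log unit of the mean.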

[2] = test system: Rattus norvegicus; test: Dose required to reverse mCPP induced hypolocomotion in rat after oral administration.; format: functional; conditions: read-out: ID50 (the source's name)
In short: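 Rat hypolocomotion model. The test compound was given orally, and mCPP was given at 7 mg/kg ip 30 min before the test. ID50 (mg/kg po) is the dose that reverses mCPP-induced hypolocomotion by 50%.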

[3] = target: T2, 5-hydroxytryptamine receptor 2C (Homo sapiens, UniProt P28335); test: Binding affinity towards human cloned 5-hydroxytryptamine receptor 2C in HEK293 cells, using [3H]mesulergine as radioligand.; format: cell-based; in short: as §1
T2 sequence (P28335 whole entry): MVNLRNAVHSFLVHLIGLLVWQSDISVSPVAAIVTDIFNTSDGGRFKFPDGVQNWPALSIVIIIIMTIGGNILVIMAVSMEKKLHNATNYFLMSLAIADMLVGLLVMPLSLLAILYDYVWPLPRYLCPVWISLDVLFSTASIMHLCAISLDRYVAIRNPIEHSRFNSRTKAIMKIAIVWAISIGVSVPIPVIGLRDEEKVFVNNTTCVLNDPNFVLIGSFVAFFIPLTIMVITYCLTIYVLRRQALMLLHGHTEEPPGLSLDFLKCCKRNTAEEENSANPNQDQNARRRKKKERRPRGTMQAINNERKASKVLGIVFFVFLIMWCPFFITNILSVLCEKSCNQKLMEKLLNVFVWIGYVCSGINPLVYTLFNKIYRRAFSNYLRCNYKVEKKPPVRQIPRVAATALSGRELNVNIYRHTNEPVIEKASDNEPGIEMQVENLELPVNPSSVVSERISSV

[4] = target: T3, Serotonin 2 receptors; 5-HT2a & 5-HT2c (Homo sapiens) (UniProt P28223+P28335); test: Selectivity index determined from binding affinities of 5-HT2C and 5-HT2A.; format: protein assay
T3 sequence (P28223 whole entry, looked up, one chain of several): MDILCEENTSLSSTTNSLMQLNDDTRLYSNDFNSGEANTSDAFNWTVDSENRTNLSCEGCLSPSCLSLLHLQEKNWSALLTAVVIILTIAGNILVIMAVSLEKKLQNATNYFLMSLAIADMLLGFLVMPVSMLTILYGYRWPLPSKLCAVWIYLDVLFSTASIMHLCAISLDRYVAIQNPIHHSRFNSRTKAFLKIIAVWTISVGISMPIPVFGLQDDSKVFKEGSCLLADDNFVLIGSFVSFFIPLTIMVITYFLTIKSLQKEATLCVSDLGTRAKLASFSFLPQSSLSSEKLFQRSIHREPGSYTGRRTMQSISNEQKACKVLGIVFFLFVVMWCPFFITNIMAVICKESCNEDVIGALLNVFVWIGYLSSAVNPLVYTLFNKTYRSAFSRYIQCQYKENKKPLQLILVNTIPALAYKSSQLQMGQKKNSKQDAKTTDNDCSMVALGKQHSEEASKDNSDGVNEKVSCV

[5] = target: T4, Serotonin receptor (2b and 2c) (Homo sapiens) (UniProt P41595+P28335); test: Selectivity index determined from the binding affinities of 5-HT2C and 5-HT2B.; format: protein assay
[6] = target: 5-hydroxytryptamine receptor 2A (Homo sapiens, UniProt P28223); test: Binding affinity towards human cloned 5-hydroxytryptamine receptor 2A in HEK293 cells, using [3H]ketanserin as radioligand.; format: cell-based; in short: as §1
Sequence of 5-hydroxytryptamine receptor 2A (P28223 whole entry): as the sequence (P28223 whole entry, looked up, one chain of several) above

[7] = target: T1, 5-hydroxytryptamine receptor 2B; test: Displacement of [3H]5-HT from human 5-hydroxytryptamine 2B receptor expressed in HEK293 cells; format: cell-based; in short: as §1
[8] = target: T5, Cytochrome P450 1A2 (Homo sapiens, UniProt P05177); test: Inhibition of heterologously expressed human cytochrome P450 1A2.; format: ADME
T5 sequence (P05177 whole entry): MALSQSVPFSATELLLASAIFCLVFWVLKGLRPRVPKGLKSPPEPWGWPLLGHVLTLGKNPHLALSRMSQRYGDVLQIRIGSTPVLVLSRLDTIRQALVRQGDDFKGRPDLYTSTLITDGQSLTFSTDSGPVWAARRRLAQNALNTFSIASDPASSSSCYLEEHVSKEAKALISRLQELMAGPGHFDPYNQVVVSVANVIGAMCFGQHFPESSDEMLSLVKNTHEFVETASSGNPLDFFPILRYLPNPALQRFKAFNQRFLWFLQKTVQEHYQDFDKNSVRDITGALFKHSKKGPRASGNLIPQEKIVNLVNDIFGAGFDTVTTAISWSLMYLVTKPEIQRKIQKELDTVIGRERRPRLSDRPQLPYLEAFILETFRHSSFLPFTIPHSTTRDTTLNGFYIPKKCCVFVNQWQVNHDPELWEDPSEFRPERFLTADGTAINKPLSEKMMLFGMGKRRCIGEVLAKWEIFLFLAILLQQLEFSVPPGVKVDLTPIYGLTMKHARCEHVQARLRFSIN
In short: (§2)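 Heterologously expressed human CYP1A2 in an isoform-selective assay. Substrate: caffeine N3-demethylation at 500 µM, at the substrate Km.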

[9] = target: T3, Serotonin 2 receptors; 5-HT2a & 5-HT2c (Homo sapiens); test: Selectivity index for binding affinities for 5-HT2C and 5-HT2A receptors; format: protein assay
[10] = target: T4, Serotonin receptor (2b and 2c) (Homo sapiens); test: Selectivity index for binding affinities for 5-HT2C and 5-HT2B receptors; format: protein assay
[11] = target: T5, Cytochrome P450 1A2; test: Inhibition of heterologously expressed human cytochrome P450 1A2; format: ADME; in short: as §2
[12] = target: Cytochrome P450 2C19 (Homo sapiens, UniProt P33261); test: Inhibition of heterologously expressed human cytochrome P450 2C19; format: ADME
Sequence of Cytochrome P450 2C19 (P33261 whole entry): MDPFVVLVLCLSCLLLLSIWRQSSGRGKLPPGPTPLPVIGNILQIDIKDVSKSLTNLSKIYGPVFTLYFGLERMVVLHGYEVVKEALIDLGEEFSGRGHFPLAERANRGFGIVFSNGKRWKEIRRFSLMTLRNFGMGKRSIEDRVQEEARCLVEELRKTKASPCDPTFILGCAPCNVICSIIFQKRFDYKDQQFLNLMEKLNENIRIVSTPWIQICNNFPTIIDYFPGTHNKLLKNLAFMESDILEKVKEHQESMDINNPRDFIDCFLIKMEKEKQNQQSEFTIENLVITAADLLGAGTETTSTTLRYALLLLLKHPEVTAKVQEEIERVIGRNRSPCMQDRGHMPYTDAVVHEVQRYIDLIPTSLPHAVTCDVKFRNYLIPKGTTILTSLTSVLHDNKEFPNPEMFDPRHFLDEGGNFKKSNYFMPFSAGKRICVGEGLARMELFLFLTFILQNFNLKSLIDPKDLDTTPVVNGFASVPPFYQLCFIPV

T1 sequence (P41595 whole entry): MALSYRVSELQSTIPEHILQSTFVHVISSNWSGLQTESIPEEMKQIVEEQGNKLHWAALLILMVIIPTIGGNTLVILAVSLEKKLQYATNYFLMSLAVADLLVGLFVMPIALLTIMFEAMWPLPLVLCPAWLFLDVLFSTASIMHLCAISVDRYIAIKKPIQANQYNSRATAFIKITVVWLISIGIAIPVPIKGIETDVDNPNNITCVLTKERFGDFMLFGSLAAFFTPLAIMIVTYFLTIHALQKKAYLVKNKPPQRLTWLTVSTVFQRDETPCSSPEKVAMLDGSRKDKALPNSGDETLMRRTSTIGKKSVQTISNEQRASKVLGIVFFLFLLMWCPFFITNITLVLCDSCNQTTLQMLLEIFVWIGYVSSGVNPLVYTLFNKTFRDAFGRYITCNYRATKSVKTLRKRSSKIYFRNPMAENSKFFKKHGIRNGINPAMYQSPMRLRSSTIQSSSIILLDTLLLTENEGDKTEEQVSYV

SMILES | Ki [1] | Ki [3] | Selectivity [4] | Selectivity [5] | Ki [6] | Ki [7] | IC50 [8] | inhibition at 1 µM [8] | Selectivity [9] | Selectivity [10] | Inhibition [11] | Inhibition [8] | IC50 [12] | ED50 [2]
COc1cc2c(cc1C(F)(F)F)N(C(=O)Nc1ccc(Oc3cccnc3)nc1)CC2 | 20 nM | 1.26 nM | 80 | 16 | 100 nM | – | – | – | – | – | – | – | – | 0.7 mg/kg
COc1cc2c(cc1C(F)(F)F)N(C(=O)Nc1cccc(-c3cccnc3)c1C)CC2 | – | 25.1 nM | 16 | – | 398 nM | – | – | – | – | – | – | – | – | –
COc1cc2c(cc1C(F)(F)F)N(C(=O)Nc1cccc(-c3c(C)ccnc3C)c1)CC2 | 12.6 nM | 2.51 nM | 80 | 5 | 200 nM | – | – | – | – | – | – | – | – | –
COc1cc2c(cc1C(F)(F)F)N(C(=O)Nc1cncc(-c3cc(F)cc(F)c3)c1)CC2 | – | 79.4 nM | 15 | 6 | 1260 nM | 501 nM | – | – | – | – | – | – | – | –
COc1cc2c(cc1C(F)(F)F)N(C(=O)Nc1cc(-c3cccnc3)ccc1F)CC2 | 2000 nM | 2000 nM | 4 | 1 | 7940 nM | – | – | – | – | – | – | – | – | –
COc1cc2c(cc1C(F)(F)F)N(C(=O)Nc1cc(-c3ccccc3)cc(-c3cccnc3)c1)CC2 | 15.8 nM | 2.51 nM | 250 | 6 | 631 nM | – | – | – | – | – | – | – | – | > 5 mg/kg
COc1cc2c(cc1C(F)(F)F)N(C(=O)Nc1cncc(-c3c(F)cccc3F)c1)CC2 | – | 25.1 nM | > 420 | 4 | > 10000 nM | 100 nM | – | – | – | – | – | – | – | –
COc1cc2c(cc1C(F)(F)F)N(C(=O)Nc1cc3c(c(-c4cccnc4)c1)OCC3)CC2 | 7.94 nM | 0.501 nM | 500 | 16 | 251 nM | – | 2000 nM | – | – | – | – | – | – | 2 mg/kg
COc1cc2c(cc1C(F)(F)F)N(C(=O)Nc1ccc(Oc3cccnc3C)nc1)CC2 | 50.1 nM | 0.631 nM | – | – | 794 nM | – | > 100000 nM | – | 1300 | 80 | – | – | – | 2.8 mg/kg
COc1cc2c(cc1C(F)(F)F)N(C(=O)Nc1cc(Br)cc(-c3cccnc3)c1)CC2 | 20 nM | 2 nM | > 500 | 10 | > 1000 nM | – | 7000 nM | – | – | – | – | – | – | 5 mg/kg
CCc1cc(NC(=O)N2CCc3cc(OC)c(C(F)(F)F)cc32)cc(-c2cccnc2)c1 | 10 nM | 0.631 nM | 320 | 16 | 200 nM | – | 6000 nM | – | – | – | – | – | – | 1.2 mg/kg
COc1cc2c(cc1C(F)(F)F)N(C(=O)Nc1cc(F)c(C)c(-c3cccnc3)c1)CC2 | 7.94 nM | 0.631 nM | 1600 | 13 | 1580 nM | – | – | – | – | – | – | – | – | > 5 mg/kg
COc1cc2c(cc1C(F)(F)F)N(C(=O)Nc1cncc(-c3cccnc3)c1)CC2 | – | 0.794 nM | 80 | 12 | 63.1 nM | 10 nM | – | – | – | – | – | 77% | – | –
COc1cc2c(cc1C(F)(F)F)N(C(=O)Nc1cccnc1)CC2 | – | – | 120 | – | – | – | 20 nM | – | – | – | – | – | – | –
CSc1cc2c(cc1C(F)(F)F)N(C(=O)Nc1cccc(-c3cccnc3)c1)CC2 | – | 1.58 nM | 50 | 5 | 79.4 nM | 7.94 nM | – | – | – | – | – | – | – | –
COc1cc2c(cc1C(F)(F)F)N(C(=O)Nc1cccc(-c3cccnc3)c1Cl)CC2 | 5.01 nM | 10 nM | 25 | 0.5 | 251 nM | – | – | – | – | – | – | – | – | –
Cc1cc2c(cc1Cl)N(C(=O)Nc1ccc(Oc3cccnc3C)nc1)CC2 [SB-242084] | – | – | – | – | – | – | – | – | 160 | 100 | – | – | > 100000 nM | –

Continued, in another order:

Ki [1] | Ki [3] | Selectivity [4] | Selectivity [5] | Ki [6] | Ki [7] | IC50 [8] | inhibition at 1 µM [8] | Selectivity [9] | Selectivity [10] | Inhibition [11] | Inhibition [8] | IC50 [12] | SMILES | ED50 [2]
3.98 nM | 0.316 nM | > 20000 | 12 | > 6310 nM | – | > 100000 nM | – | – | – | – | – | – | COc1cc2c(cc1C(F)(F)F)N(C(=O)Nc1ccc(C)c(-c3cnccc3C)c1)CC2 | 1.4 mg/kg
– | 6.31 nM | 40 | – | 251 nM | 63.1 nM | – | – | – | – | – | – | – | COc1cc2c(cc1C(F)(F)F)N(C(=O)Nc1cncc(-c3ccc(F)cc3)c1)CC2 | 10 mg/kg
7.94 nM | 1 nM | 200 | 8 | 200 nM | – | 4000 nM | – | – | – | – | – | – | COc1cc2c(cc1C(F)(F)F)N(C(=O)Nc1cccc(-c3cccnc3)c1)CC2 | 0.6 mg/kg
– | 5.01 nM | 320 | 5 | 1580 nM | 25.1 nM | 2600 nM | – | – | – | – | – | – | COc1cc2c(cc1C(F)(F)F)N(C(=O)Nc1cncc(-c3ccccc3)c1)CC2 | > 20 mg/kg
– | 0.631 nM | > 1500 | – | > 1000 nM | – | 11000 nM | – | – | – | – | – | – | COc1cc2c(cc1C(F)(F)F)N(C(=O)Nc1ccc(Cl)c(-c3cnccc3C)c1)CC2 | 1.4 mg/kg
– | 0.631 nM | 100 | 16 | 63.1 nM | 10 nM | 50000 nM | – | – | – | – | – | – | COc1cc2c(cc1C(F)(F)F)N(C(=O)Nc1cncc(-c3ccncc3)c1)CC2 | –
– | 0.631 nM | 400 | – | 251 nM | – | – | 8% | – | – | – | – | – | COc1cc2c(cc1C(F)(F)F)N(C(=O)Nc1cccc(-c3cnccc3C)c1)CC2 | 5 mg/kg
– | 3.16 nM | 50 | 8 | 158 nM | 25.1 nM | – | – | – | – | – | – | – | CSc1cc2c(cc1C(F)(F)F)N(C(=O)Nc1cccc(-c3ccncc3)c1)CC2 | –
15.8 nM | 5.01 nM | 100 | 3 | 501 nM | – | – | – | – | – | 2% | – | – | COc1cc2c(cc1C(F)(F)F)N(C(=O)Nc1cccc(-c3cccnc3C)c1)CC2 | > 10 mg/kg
25.1 nM | 5.01 nM | 250 | 5 | 1260 nM | – | 73000 nM | – | – | – | – | – | – | COc1cc2c(cc1C(F)(F)F)N(C(=O)Nc1ccc(Cl)c(-c3cccnc3)c1)CC2 | 5.5 mg/kg
12.6 nM | 5.01 nM | > 2000 | 3 | > 10000 nM | – | – | – | – | – | – | – | – | COc1cc2c(cc1C(F)(F)F)N(C(=O)Nc1ccc(-c3ccncc3)cc1)CC2 | –
10 nM | 15.8 nM | 250 | 0.6 | 3980 nM | – | – | – | – | – | – | – | – | COc1cc2c(cc1C(F)(F)F)N(C(=O)Nc1ccc(-c3cccnc3)cc1)CC2 | > 10 mg/kg
15.8 nM | 0.501 nM | 400 | 30 | 200 nM | – | – | – | – | – | – | 3% | – | COc1ccc(NC(=O)N2CCc3cc(OC)c(C(F)(F)F)cc32)cc1-c1cccnc1 | 1.2 mg/kg
– | 20 nM | 25 | – | 501 nM | – | – | 3% | – | – | – | – | – | COc1cc2c(cc1C(F)(F)F)N(C(=O)Nc1cccc(-c3ccccn3)c1)CC2 | –
5.01 nM | 1 nM | 5000 | 5 | 5010 nM | – | 7000 nM | – | – | – | – | – | – | COc1cc2c(cc1C(F)(F)F)N(C(=O)Nc1ccc(C)c(-c3cccnc3)c1)CC2 | 1.6 mg/kg

Source: ChEMBL document CHEMBL1132976, “Biarylcarbamoylindolines are novel and selective 5-HT(2C) receptor inverse agonists: identification of 5-methyl-1-[[2-[(2-methyl-3-pyridyl)oxy]- 5-pyridyl]carbamoyl]-6-trifluoromethylindoline (SB-243213) as a potential antidepressant/anxiolytic agent” (J Med Chem, 2000)
